Laboratory results: ChEMBL document CHEMBL4020718, “Trifluoromethyl arylamides with antileukemia effect and intracellular inhibitory activity over serine/arginine-rich protein kinases (SRPKs)” (Eur J Med Chem, 2017)
Calls of active or inactive are those of the source. The rule behind the calls is not given here.

What was measured:
[1] = tested on: NALM-6; experiment: Cytotoxicity against human NALM6 cells assessed as reduction in cell viability up to 200 uM after 48 hrs by MTT assay; format: functional, cell-based; details: Homo sapiens, NALM-6, 48 h; read-out: IC50
Method in brief: (§1)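 Cells (7x10^4/well) in RPMI-1640 with 10% FBS, 37 °C, 5% CO2; exposed to compound dilutions 0–200 µM (medium with 10% FBS, 0.4% DMSO) for 48 h. MTT added, 3 h at 37 °C, formazan dissolved in DMSO, absorbance 540 nm. IC50 from concentration–response; means ± standard deviation of three independent experiments.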

[2] = organism: Homo sapiens; experiment: Inhibition of SRPK in human NALM6 cells assessed as decrease in RON mRNA expression level at 20 uM after 24 hrs by qRT-PCR analysis; format: cell-based
Method in brief: (§2)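 Nalm6 given 20 µM for 24 h with 0.4% DMSO control; mRNA isolated with Tri Reagent, quantified spectrophotometrically, integrity checked on 1% agarose, then RT-PCR for target transcripts; one representative of three experiments.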

[3] = tested on: NALM-6; experiment: Induction of apoptosis in human NALM6 cells assessed as viable cells at 20 uM after 24 hrs by Annexin-V/FITC propidium iodide staining based flow cytometric analysis (reference value: 90.10%); format: functional; details: NALM-6, 24 h, read-out: Activity
[4] = tested on: NALM-6; experiment: Antiproliferative activity against human NALM6 cells at 20 uM by trypan blue dye exclusion assay; format: functional, cell-based; details: TDE = time-dependent effect
Method in brief: (§3)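 Nalm6 at 1x10^4 or HL60 at 1.5x10^4 cells per well exposed to 20 µM; DMSO (0.4% v/v) as control. Viable cells counted by trypan blue exclusion on a hemocytometer at 0, 24, 48, 72 and 96 h; growth inhibition relative to control.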

[5] = tested on: NALM-6; experiment: Effect on actin expression level in human NALM6 cells at 20 uM after 24 hrs by Western blot analysis; format: ADME, cell-based; details: nalm-6, 24 h
Method in brief: (§4)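 Nalm6 treated 24 h at 20 µM (DMSO vehicle control), lysed at 2x10^7 cells/mL in PBS with 1% NP40, 1 mM EDTA, 150 mM NaCl, 10 mM Tris pH 7.4 plus protease/phosphatase inhibitors; on ice 10 min, sonicated, spun 15000 xg; SDS-PAGE, PVDF, milk block overnight, primary and secondary antibody 2 h each; representative of three.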

[6] = tested on: Jurkat; experiment: Cytotoxicity against human Jurkat cells assessed as reduction in cell viability up to 200 uM after 48 hrs by MTT assay; format: functional, cell-based; details: Homo sapiens, Jurkat, 48 h; read-out: IC50; method in brief: as §1
[7] = tested on: HL-60; experiment: Antiproliferative activity against human HL60 cells at 20 uM by trypan blue dye exclusion assay; format: functional, cell-based; details: TDE = time-dependent effect; method in brief: as §3
[8] = tested on: NALM-6; experiment: Induction of apoptosis in human NALM6 cells assessed as necrotic cells at 20 uM after 24 hrs by Annexin-V/FITC propidium iodide staining based flow cytometric analysis (reference value: 0%); format: functional
[9] = tested on: HL-60; experiment: Cytotoxicity against human HL60 cells assessed as cell growth inhibition at 20 uM after 96 hrs by trypan blue dye exclusion assay relative to control; format: functional; details: HL-60, 96 h, read-out: GI; method in brief: as §3
[10] = tested on: NALM-6; experiment: Effect on SRPK2 expression level in human NALM6 cells at 20 uM after 24 hrs by Western blot analysis; format: functional, cell-based; method in brief: as §4
[11] = tested on: NALM-6; experiment: Synergistic cytotoxicity against human NALM6 cells assessed as reduction in cell viability by measuring combination index at 1.5 uM after 48 hrs in presence of 0.5 nM vincristine by MTT assay; format: functional
[12] = tested on: NALM-6; experiment: Induction of apoptosis in human NALM6 cells assessed as late apoptotic cells at 20 uM after 12 hrs by Annexin-V/FITC propidium iodide staining based flow cytometric analysis (reference value: 0.45%); format: functional
[13] = tested on: NALM-6; experiment: Cytotoxicity against human NALM6 cells assessed as cell growth inhibition at 20 uM after 96 hrs by trypan blue dye exclusion assay relative to control; format: functional; details: NALM-6, 96 h, read-out: GI; method in brief: as §3
[14] = tested on: NALM-6; experiment: Induction of apoptosis in human NALM6 cells assessed as viable cells at 20 uM after 12 hrs by Annexin-V/FITC propidium iodide staining based flow cytometric analysis (reference value: 92.11%); format: functional; details: NALM-6, 12 h, read-out: Activity
[15] = tested on: NALM-6; experiment: Effect on actin expression level in human NALM6 cells at 20 uM after 24 hrs by qRT-PCR analysis; format: ADME, cell-based; details: nalm-6, 24 h
[16] = tested on: NALM-6; experiment: Induction of apoptosis in human NALM6 cells assessed as early apoptotic cells at 20 uM after 12 hrs by Annexin-V/FITC propidium iodide staining based flow cytometric analysis (reference value: 7.40%); format: functional
[17] = tested on: NALM-6; experiment: Induction of apoptosis in human NALM6 cells assessed as late apoptotic cells at 20 uM after 24 hrs by Annexin-V/FITC propidium iodide staining based flow cytometric analysis (reference value: 1.68%); format: functional
[18] = tested on: NALM-6; experiment: Induction of apoptosis in human NALM6 cells assessed as necrotic cells at 20 uM after 12 hrs by Annexin-V/FITC propidium iodide staining based flow cytometric analysis (reference value: 0.04%); format: functional
[19] = tested on: NALM-6; experiment: Synergistic cytotoxicity against human NALM6 cells assessed as reduction in cell viability by measuring combination index at 3 uM after 48 hrs in presence of 1 nM vincristine by MTT assay; format: functional
[20] = tested on: NALM-6; experiment: Induction of apoptosis in human NALM6 cells assessed as early apoptotic cells at 20 uM after 24 hrs by Annexin-V/FITC propidium iodide staining based flow cytometric analysis (reference value: 8.22%); format: functional
[21] = tested on: PBMC; experiment: Cytotoxicity against PHA-stimulated human PBMC assessed as reduction in cell viability at 25 uM after 48 hrs by MTT assay; format: cell-based
Method in brief: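 Primary peripheral blood mononuclear cells seeded 1x10^5/well in complete RPMI; treated with 25 µM for 48 h. Viability by MTT (3 h, 37 °C, DMSO solubilization, 540 nm), vehicle taken as 100% viability; triplicate experiments, means ± standard deviation.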

[22] = tested on: HL-60; experiment: Cytotoxicity against human HL60 cells assessed as reduction in cell viability up to 200 uM after 48 hrs by MTT assay; format: functional, cell-based; details: Homo sapiens, HL-60, 48 h; read-out: IC50; method in brief: as §1
[23] = tested on: NALM-6; experiment: Induction of autophagy in human NALM6 cells at 20 uM after 24 hrs by acridin orange staining based fluorescence microscopy; format: functional, cell-based
Method in brief: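 Nalm6 (7x10^4/well) exposed 24 h to 20 µM or 0.4% DMSO, washed in PBS, stained with 1 µM acridine orange at 37 °C for 15 min, washed, resuspended in PBS; autophagosomes (red fluorescence) viewed by fluorescence microscopy; three experiments.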

[24] = tested on: NALM-6; experiment: Effect on SRPK1 expression level in human NALM6 cells at 20 uM after 24 hrs by Western blot analysis; format: functional, cell-based; method in brief: as §4
[25] = organism: Homo sapiens; experiment: Inhibition of SRPK in human NALM6 cell lysates assessed as reduction in phospho-SR epitopes signal at 20 uM after 24 hrs by Western blot analysis; method in brief: as §4
[26] = organism: Homo sapiens; experiment: Inhibition of SRPK in human NALM6 cells assessed as decrease in VEGF mRNA expression level at 20 uM after 24 hrs by qRT-PCR analysis; format: cell-based; method in brief: as §2
[27] = tested on: NALM-6; experiment: Synergistic cytotoxicity against human NALM6 cells assessed as reduction in cell viability by measuring combination index at 8.5 uM after 48 hrs in presence of 1 nM vincristine by MTT assay; format: functional
[28] = organism: Homo sapiens; experiment: Inhibition of SRPK in human NALM6 cells assessed as decrease in MAP2K2 mRNA expression level at 20 uM after 24 hrs by qRT-PCR analysis; format: cell-based; method in brief: as §2
[29] = tested on: NALM-6; experiment: Synergistic cytotoxicity against human NALM6 cells assessed as reduction in cell viability by measuring combination index at 4.3 uM after 48 hrs in presence of 0.5 nM vincristine by MTT assay; format: functional
[30] = organism: Homo sapiens; experiment: Inhibition of SRPK in human NALM6 cells assessed as decrease in MAP2K1 mRNA expression level at 20 uM after 24 hrs by qRT-PCR analysis; format: cell-based; method in brief: as §2

| Structure (SMILES) | IC50 [1] | inhibition [2] | viability at 20 µM [3] | Activity [4] | Activity [5] | IC50 [6] | Activity [7] | Activity [8] | inhibition of growth at 20 µM [9] | Activity [10] | Activity [12] | inhibition of growth at 20 µM [13] | viability at 20 µM [14] | Activity [15] | Activity [16] | Activity [17] | Activity [18] | Activity [20] | Activity [21] | IC50 [22] | also measured |
| --- | --- | --- | --- | --- | --- | --- | --- | --- | --- | --- | --- | --- | --- | --- | --- | --- | --- | --- | --- | --- | --- |
| O=C(Nc1cc(C(F)(F)F)ccc1Nc1ccc(Br)cc1)c1ccccc1 | 6 µM | Active | 73.2% | Tde | Non-Toxic | 33.8 µM | Tde | 0.01% | 48% | inactive | 0.52% | 72% | 85.9% | Non-Toxic | 13.53% | 2.01% | 0.02% | 24.73% | Non-Toxic | 11.8 µM | CI [11]: 0.56; CI [19]: 1.05; Activity [23]: Active; Activity [24]: inactive |
| O=C(Nc1cc(C(F)(F)F)ccc1Nc1ccc(Br)cc1)c1cccnc1 | 17 µM | Active | 84.4% | Tde | Non-Toxic | 17.8 µM | Tde | 0.01% | 38% | inactive | 0.67% | 66% | 87% | Non-Toxic | 12.33% | 0.92% | 0% | 14.66% | Non-Toxic | 8.5 µM | inhibition [25]: Active; inhibition [26]: Active; CI [27]: 0.78; inhibition [28]: Active; CI [29]: 0.45; Activity [23]: Active; inhibition [30]: Active; Activity [24]: inactive |
